Assay outcomes deposited in PubChem BioAssay by several laboratories.
A selection: hits, their analogues and other compounds. The true share with any hit is near 3.3%.
AHR act: activates the human aryl hydrocarbon receptor | P35869 | AHR-responsive luciferase reporter cells, luminescence | activation, % at 5 µM | 2.5% of 320,000 active | AID 2796; in the data active = activation above about 47%;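 also: 0% = vehicle wells and 100% = reference agonist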
ABCB6 inh 2: blocks the human ABCB6 transporter; Q9NP58; K562-ABCB6 porphyrin accumulation, flow cytometry, 1 h; hits give low values; fluorescence ratio to DMSO, % at 10 µM; 0.19% of 360,000 active;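 active = fluorescence ratio to DMSO below 75%, the collection mean minus 3 SD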;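 also: signal is porphyrin accumulated inside mitochondria; 100% equals median channel fluorescence of DMSO control wells; lower ratio means ABCB6 inhibition with less porphyrin fluorescence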
Target sequence (Q9NP58 whole entry, looked up): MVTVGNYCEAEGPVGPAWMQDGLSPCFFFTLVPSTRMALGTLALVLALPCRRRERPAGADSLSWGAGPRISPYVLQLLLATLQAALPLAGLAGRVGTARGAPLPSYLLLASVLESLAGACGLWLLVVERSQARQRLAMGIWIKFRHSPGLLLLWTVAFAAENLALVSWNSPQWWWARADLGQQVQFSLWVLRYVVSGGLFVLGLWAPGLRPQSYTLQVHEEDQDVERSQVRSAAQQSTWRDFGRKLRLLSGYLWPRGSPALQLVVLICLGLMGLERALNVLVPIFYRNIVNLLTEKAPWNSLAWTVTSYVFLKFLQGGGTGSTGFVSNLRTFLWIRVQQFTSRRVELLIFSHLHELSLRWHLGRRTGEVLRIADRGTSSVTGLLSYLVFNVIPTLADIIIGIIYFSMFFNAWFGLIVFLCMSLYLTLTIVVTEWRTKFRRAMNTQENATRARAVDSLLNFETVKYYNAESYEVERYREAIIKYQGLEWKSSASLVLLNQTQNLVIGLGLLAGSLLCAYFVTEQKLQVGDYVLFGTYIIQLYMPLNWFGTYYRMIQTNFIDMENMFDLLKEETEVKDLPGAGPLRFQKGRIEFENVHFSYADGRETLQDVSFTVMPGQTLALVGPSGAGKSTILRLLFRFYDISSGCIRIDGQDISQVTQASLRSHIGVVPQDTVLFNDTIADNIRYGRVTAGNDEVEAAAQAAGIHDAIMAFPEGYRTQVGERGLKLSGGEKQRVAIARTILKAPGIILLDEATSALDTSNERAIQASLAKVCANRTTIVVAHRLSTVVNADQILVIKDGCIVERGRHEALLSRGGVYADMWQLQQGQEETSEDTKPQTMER
FXN GAA850 act: activators of GAA850 frataxin (FXN) promoter. HEK293 lucGAA850 FXN promoter luciferase reporter, 24 h; percent of 10 µM SAHA response. activation, % at 6 µM. 0.56% of 360,000 active. AID 540364;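 active = activation above the average of all compounds screened plus 3 SD, cutoff fixed separately per campaign, cut at about 7.5% in these data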;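 also: 0% = DMSO wells and 100% = 10 µM SAHA wells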
STAT3 act: STAT3 signaling activation; U3A cells, IL-6 STAT3-luciferase reporter, luminescence; 100% = signal with IL-6 EC80 alone; activation (% of control), % at 5.6 µM; 0.91% of 190,000 active; AID 871;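 active = activation above the screen-wide mean of compound activation plus 3 SD, cut at about 130% in these data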;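 also: 0% = background luminescence of wells with medium and substrate only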
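Detection: reporter luminescence signal / Assay system: STAT1-lacking human U3A cells, STAT3 luciferase reporter / Incubation: compound pre-incubation 1 h before IL-6, then 6 h stimulation at 37 °C / Control set: IL-6-only high control / Read-out: % activation relative to IL-6 control / Probe or stimulus: Interleukin-6, 33 ng/mL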
GAA30 FXN cntr: GAA30 FXN promoter activation counter-screen | shares compounds with FXN GAA850 act | HEK293 lucGAA30 FXN promoter luciferase, 24 h; DMSO = 0%, 5 µM ipriflavone = 100% | activation, % at 6 µM | 66% of 1,900 active;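 active = mean activation above the mean of solvent-only control wells plus 3 SD, cut at about 22% in these data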;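 also: counterscreen of GAA850 promoter hits where activity marks nonselective or luminescence artifacts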
FXN GAA850 conf: GAA850 FXN promoter activation confirmation; shares compounds with FXN GAA850 act; 86% of 1,900 active; HEK293 lucGAA850 FXN promoter luciferase reporter, 24 h; 100% = activation by SAHA; activation, % at 6 µM;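 active = mean activation above a set limit taken from the primary screen, cut at about 8% in these data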;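 also: 0% = DMSO wells and 100% = 10 µM SAHA wells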
Numbers without * were called inactive; / = not tested or not shown.

SMILES | AHR act | ABCB6 inh 2 | FXN GAA850 act | STAT3 act | GAA30 FXN cntr | FXN GAA850 conf
CN(CC(=O)Nc1cccc(F)c1)C(=O)c1cc(S(=O)(=O)N2CCCCC2)ccc1N1CCOCC1 | 0 | 94 | -1 | / | / | /
CCCOC1CCCN(C(=O)c2cc(COc3ccc(-n4cncn4)cc3)on2)C1 (stereo not drawn) | 5 | 102 | 0 | / | / | /
CCCCCc1ccc(-c2nnc(N)s2)cc1 | 7 | 95 | 7.8* | 95 | 78* | 21*
CCCCCc1cc(=O)c2ccccc2o1 | -2 | 98 | 1 | / | / | /
O=C1OC(/C(=C\Nc2cc(Cl)ccc2O)[N+](=O)[O-])c2ccccc21 (stereo not drawn) | 45 | 98 | 12* | 103 | 51* | 5
Cc1ccc(NC(=O)NC(=S)NC(=O)c2ccccc2)cc1 | 3 | 99 | 8.2* | 99 | 56* | 24*
O=[N+]([O-])c1ccc(N/N=C/c2cccc(O)c2O)cc1 | 3 | 105 | 15* | / | 77* | 40*
COc1ccc(CC(N)c2csc(NC(=O)Nc3ccccc3Oc3ccccc3)n2)cc1 (stereo not drawn) | / | 97 | 8.1* | / | 2 | 7
COc1cc(NC(=O)COC(=O)/C=C/c2c(C)nn(-c3ccc(F)cc3)c2Cl)cc(OC)c1 | 2 | 96 | 1 | 105 | / | /
COc1cc2c(c(OCC(=O)NC(C)C)c1)C(=O)O[C@@H](C)CCCC(=O)CCCCC2 | 1 | 98 | 12* | / | 23* | 9.8*
COC(=O)c1ccc(COC(=O)CNC(=O)c2ccc(-c3ccccc3)cc2)cc1 | -1 | 95 | 8.1* | 110 | 76* | 22*
CCOC(=O)c1nc2ccccc2c(=O)[nH]1 | 9 | 96 | 8.1* | / | 69* | 23*
COc1ccc(/C=C/C(=O)N2CCCc3ccccc32)cc1 | 29 | 95 | 4 | 98 | / | /
O=C(NCc1ccccc1)c1nc(S(=O)(=O)Cc2ccccc2)ncc1Cl | 1 | 102 | 17* | / | 9 | 28*
Cc1cc(C)nc(SC2c3cccc4cccc(c34)C2NS(=O)(=O)c2ccccc2)n1 (stereo not drawn) | 9 | 97 | 8.6* | 89 | 15 | 14*
Cc1cc(C)c(C#N)c(SCc2nnc(-c3ccccc3[N+](=O)[O-])o2)n1 | 5 | 95 | 8.9* | 107 | 108* | 41*
CC(=O)Nc1cccc2ccc(O)cc12 | / | 108 | -1 | / | / | /
NC(=S)NN=C1c2ccccc2-c2cc(Br)ccc21 | / | 95 | 11* | / | 17 | 14*
Cn1[nH]c(CSc2ccc(Cl)cc2)cc1=O | 1 | 89 | 0 | 97 | / | /
COc1cc(NC(=O)[C@H]2O[C@@H](n3cnc4c(N)ncnc43)[C@H](O)[C@@H]2O)cc(OC)c1OC | / | 98 | / | / | / | /
O=C(/C=C/c1ccc(Br)o1)NC(c1ccccc1)c1ccccc1 | 3 | 100 | -2 | 108 | / | /
FC(F)Oc1ccccc1/C=N/n1cnc2ccccc21 | 49* | 93 | 8.0* | 117 | 95* | 29*
Cn1cc(C2=C(c3ccc(Cl)cc3Cl)C(=O)NC2=O)c2ccccc21 | 26 | 382 | 12* | / | 10 | 9.2*
Cc1cc(C(=O)O)ccc1N=Cc1c(O)ccc2ccccc12 | 21 | 97 | 1 | / | / | /
CC(=O)c1cccc(Nc2nc(-c3ccccc3)cs2)c1 | 56* | 98 | 7.8* | 106 | 101* | 28*
SMILES | AHR act | ABCB6 inh 2 | FXN GAA850 act | STAT3 act | GAA30 FXN cntr | FXN GAA850 conf
COc1ccc(S(=O)(=O)N2CCCCC2)cc1NC(=O)Cc1sc(C)nc1-c1ccc(F)cc1 | 2 | 105 | 13* | / | 22* | 11*
O=C(CSc1ccc2ccccc2n1)N/N=C/c1ccccc1O | / | 91 | 3 | / | / | /
COc1ccc(-c2noc(-c3ccoc3C)n2)cc1OC | 3 | 90 | 7.8* | 93 | 96* | 33*
N#CCN(N=Nc1ccccc1)c1ccccc1 | 6 | 97 | 0 | / | / | /
Cc1ccc(-c2csc3nc(C)n(-n4c(C)ccc4C)c(=O)c23)o1 | -1 | 98 | -4 | 105 | / | /
CCOC(=O)c1cc(=O)n(Cc2ccccc2C)c2ccccc12 | 0 | 99 | 4 | 104 | / | /
COc1ccc(Nc2nc(N)nc(CSc3nccc(C)n3)n2)cc1 | 34 | 95 | 8 | 107 | / | /
O=C(c1sccc1-c1ccccc1)N1CCN(S(=O)(=O)c2ccccc2F)CC1 | -1 | 99 | 3 | / | / | /
COc1ccc(CC(N)c2csc(NC(=O)Nc3ccccc3Cc3ccccc3)n2)cc1 (stereo not drawn) | / | 99 | 15* | / | 14 | 7.7*
O=C(N/N=C/c1ccc(OC2CSC2)cc1)c1ccccc1 | 3 | 95 | 8.1* | 115 | 84* | 47*
Cc1cc(C(=O)Nc2cccc([N+](=O)[O-])c2C)cs1 | -6 | 102 | 1 | / | / | /
Cc1nnc(NC(=O)CCS(=O)(=O)c2ccccc2)s1 | 16 | 99 | -4 | / | / | /
COCCCNc1nc(SCc2ccccc2)nc2sc3c(c12)CCC3 | 7 | 98 | 14* | 99 | 31* | 21*
O=C(N/N=C/c1ccc(OC(=O)c2ccco2)cc1)c1ccccn1 | 24 | 101 | 7.8* | 92 | 115* | 33*
Cc1ccc(CSc2nnc(-c3cccnc3)n2N)cc1 | 1 | 99 | 1 | 108 | / | /
Nc1cc2c(cc1Cl)-c1ccc([N+](=O)[O-])cc1C2=NO | / | 512 | 9.5* | / | 75* | 40*
Cc1nnc(SCC(=O)c2cc(C)n(-c3ccc4c(c3)OCO4)c2C)s1 | 7 | 101 | 11* | 84 | 66* | 26*
O=C(N[C@H](Cc1ccc(Cl)cc1)C(=O)O)OCC1c2ccccc2-c2ccccc21 | 2 | 105 | 1 | / | / | /
Nc1nc(NCc2ccco2)nc(Nc2cccc(F)c2)c1[N+](=O)[O-] | 20 | 99 | 6 | / | / | /
